This passage reports Activity, Stability and log10cfu results from ChEMBL document CHEMBL3297702, “Improving photodynamic inactivation of bacteria in dentistry: highly effective and fast killing of oral key pathogens with novel tooth-colored type-II photosensitizers” (J Med Chem, 2014).

Calls of active or inactive are those of the source. No cut-off for these calls is given here.

Data set [1] deals with Aggregatibacter actinomycetemcomitans. Description: Photodynamic inactivation of Aggregatibacter actinomycetemcomitans ATCC 43718 assessed as reduction of log10 CFU at 1 to 250 uM incubated prior to irradiation with 150 j/cm'2 for 120 secs measured after 48 hrs by agar plating method. Type of data set: functional. The note with it: Y4. In outline:
(§1)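 A. actinomycetemcomitans ATCC 43718 cultured overnight in BHI broth under anaerobic conditions, 37 °C with shaking. Stationary-phase cells were spun down, taken up in PBS to 10^7–10^8/mL, and combined 1:1 with PS (final 0–250 µM) or water. After 10 s they were irradiated at 1260 ± 50 mW/cm2 or kept dark. Serial dilutions went onto BHI agar, incubated anaerobically at 37 °C for 48 h, and CFU were scored. Results are medians from 3 experiments × triplicate versus untreated controls.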

The test system of data set [2] is Actinomyces naeslundii. In words: Photodynamic inactivation of Actinomyces naeslundii T14V assessed as reduction of log10 CFU at 1 to 250 uM preincubated for 10 secs followed by irradiation with 150 j/cm'2 for 120 secs measured after 48 hrs by agar plating method. In kind it is functional, organism-based. The essentials: (§2)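 A. naeslundii T14V grown overnight at 37 °C, shaken, aerobically in BHI broth. Harvested at stationary phase, resuspended in PBS to 10^7–10^8 bacteria/mL (OD600). Mixed 1:1 with PS (final 0–250 µM) or water, 10 s incubation, then blue photopolymerizer light (1260 ± 50 mW/cm2) or dark. Tenfold dilutions plated on blood agar, aerobic 37 °C 48 h, CFU counted; medians of three independent experiments in triplicate.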

Data set [3] concerns Actinomyces naeslundii. Description: Photodynamic inactivation of Actinomyces naeslundii T14V assessed as reduction of log10 CFU at 1 to 250 uM preincubated for 10 secs followed by irradiation with 25 j/cm'2 for 20 secs measured after 48 hrs by agar plating method. In kind it is functional, organism-based. In outline: as §2
In data set [4] the test system is Streptococcus mutans. Description: Photodynamic inactivation of Streptococcus mutans ATCC 25175 assessed as reduction of log10 CFU at 1 to 250 uM preincubated for 10 secs followed by irradiation with 150 j/cm'2 for 120 secs measured after 48 hrs by agar plating method. In kind it is functional.
The nature of data set [5]: Stability of the compound in D2O at 90 degC after > 10 mins by NMR analysis. In kind it is physicochemical.
The subject of the next data set is Enterococcus faecalis. Description: Photodynamic inactivation of Enterococcus faecalis ATCC 29212 assessed as reduction of log10 CFU at 1 to 250 uM preincubated for 10 secs followed by irradiation with 50 j/cm'2 for 40 secs measured after 24 hrs by agar plating method. Type of data set: functional, organism-based. In outline:
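E. faecalis ATCC 29212, aerobic overnight BHI culture at 37 °C, was harvested at stationary phase and suspended in PBS at 10^7–10^8 bacteria/mL. It was mixed 1:1 with PS to 0–250 µM final, held 10 s, then illuminated (1260 ± 50 mW/cm2) or kept dark. Dilutions were plated on Mueller-Hinton agar, aerobic 37 °C 24 h, CFU counted. Medians of three independent triplicate experiments, referred to untreated controls.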

The subject of data set [6] is Aggregatibacter actinomycetemcomitans. In words: Photodynamic inactivation of Aggregatibacter actinomycetemcomitans ATCC 43718 assessed as reduction of log10 CFU at 5 uM incubated prior to irradiation with 25 j/cm'2 for 20 secs measured after 48 hrs by agar plating method relative to control. In kind it is functional, Y4. In outline:
as §1

Data set [7] has as its system Actinomyces naeslundii. In words: Photodynamic inactivation of Actinomyces naeslundii T14V assessed as reduction of log10 CFU at 10 uM incubated prior to irradiation with 25 j/cm'2 for 20 secs measured after 48 hrs by agar plating method (reference value: <1 no unit). In kind it is functional. In outline:
as §2

Data set [8] concerns Aggregatibacter actinomycetemcomitans. In words: Photodynamic inactivation of Aggregatibacter actinomycetemcomitans ATCC 43718 assessed as reduction of log10 CFU at 100 uM incubated prior to irradiation with 50 j/cm'2 for 40 secs measured after 48 hrs by agar plating method (reference value: <1 no unit). Type of data set: functional, Y4. In outline:
as §1

The test system of data set [9] is Actinomyces naeslundii. Description: Photodynamic inactivation of Actinomyces naeslundii T14V assessed as reduction of log10 CFU at 5 uM incubated prior to irradiation with 150 j/cm'2 for 120 secs measured after 48 hrs by agar plating method (reference value: <1 no unit). Type of data set: functional. The essentials:
as §2

Data set [10] deals with Streptococcus mutans. Description: Photodynamic inactivation of Streptococcus mutans ATCC 25175 assessed as reduction of log10 CFU at 100 uM incubated prior to irradiation with 25 j/cm'2 for 20 secs measured after 48 hrs by agar plating method (reference value: <1 no unit). In kind it is functional.
Data set [11] concerns Aggregatibacter actinomycetemcomitans. In words: Photodynamic inactivation of Aggregatibacter actinomycetemcomitans ATCC 43718 assessed as reduction of log10 CFU at 10 uM incubated prior to irradiation with 25 j/cm'2 for 20 secs measured after 48 hrs by agar plating method relative to control. In kind it is functional, Y4. The essentials: as §1
In data set [12] the test system is Actinomyces naeslundii. In words: Photodynamic inactivation of Actinomyces naeslundii T14V assessed as reduction of log10 CFU at 100 uM incubated prior to irradiation with 25 j/cm'2 for 20 secs measured after 48 hrs by agar plating method (reference value: <1 no unit). In kind it is functional. In outline:
as §2

The test system of data set [13] is Actinomyces naeslundii. Description: Photodynamic inactivation of Actinomyces naeslundii T14V assessed as reduction of log10 CFU at 1 uM incubated prior to irradiation with 25 j/cm'2 for 20 secs measured after 48 hrs by agar plating method (reference value: <1 no unit). Type of data set: functional. The essentials:
as §2

Data set [14] concerns Actinomyces naeslundii. In words: Photodynamic inactivation of Actinomyces naeslundii T14V assessed as reduction of log10 CFU at 10 uM incubated prior to irradiation with 50 j/cm'2 for 40 secs measured after 48 hrs by agar plating method (reference value: <1 no unit). Type of data set: functional. The essentials:
as §2

Data set [15] has as its system Actinomyces naeslundii. Description: Photodynamic inactivation of Actinomyces naeslundii T14V assessed as reduction of log10 CFU at 1 uM incubated prior to irradiation with 50 j/cm'2 for 40 secs measured after 48 hrs by agar plating method (reference value: <1 no unit). In kind it is functional. In outline: as §2
Data set [16] deals with Aggregatibacter actinomycetemcomitans. In words: Photodynamic inactivation of Aggregatibacter actinomycetemcomitans ATCC 43718 assessed as reduction of log10 CFU at 5 uM incubated prior to irradiation with 150 j/cm'2 for 120 secs measured after 48 hrs by agar plating method relative to control. In kind it is functional, Y4. The essentials: as §1
Data set [17] concerns Actinomyces naeslundii. Description: Photodynamic inactivation of Actinomyces naeslundii T14V assessed as reduction of log10 CFU at 5 uM incubated prior to irradiation with 25 j/cm'2 for 20 secs measured after 48 hrs by agar plating method (reference value: <1 no unit). Type of data set: functional. In outline: as §2
Data set [18] deals with Aggregatibacter actinomycetemcomitans. In words: Photodynamic inactivation of Aggregatibacter actinomycetemcomitans ATCC 43718 assessed as reduction of log10 CFU at 1 uM incubated prior to irradiation with 150 j/cm'2 for 120 secs measured after 48 hrs by agar plating method relative to control. In kind it is functional, Y4. In outline:
as §1

For data set [19] the test system is unchanged. In words: Photodynamic inactivation of Aggregatibacter actinomycetemcomitans ATCC 43718 assessed as reduction of log10 CFU at 100 uM incubated prior to irradiation with 25 j/cm'2 for 20 secs measured after 48 hrs by agar plating method relative to control. Type of data set: functional, Y4. In outline:
as §1

Data set [20] relates to Streptococcus mutans. In words: Photodynamic inactivation of Streptococcus mutans ATCC 25175 assessed as reduction of log10 CFU at 5 uM incubated prior to irradiation with 50 j/cm'2 for 40 secs measured after 48 hrs by agar plating method (reference value: <1 no unit). In kind it is functional.
The test system of data set [21] is Aggregatibacter actinomycetemcomitans. Description: Photodynamic inactivation of Aggregatibacter actinomycetemcomitans ATCC 43718 assessed as reduction of log10 CFU at 10 uM incubated prior to irradiation with 150 j/cm'2 for 120 secs measured after 48 hrs by agar plating method relative to control. Type of data set: functional, Y4. The essentials:
as §1

With `C[N+](C)(C)CC1=Cc2cccc3cccc(c23)C1=O.[Cl-]`, the result (in [1]; in the data set with Actinomyces naeslundii [2]; in the data set on Actinomyces naeslundii [3]; with Streptococcus mutans [4]; with Enterococcus faecalis) was Active. Further, the Stability result in data set [5] is “Stable”.
As to `O=C1C(C[n+]2ccccc2)=Cc2cccc3cccc1c23.[Cl-]`, the outcome (in [1]; with Actinomyces naeslundii [2]; in the data set with Actinomyces naeslundii [3]; in the data set with Streptococcus mutans [4]; with Enterococcus faecalis) was Active. For the same compound, the log10cfu in [6] was less than 3; in the data set with Actinomyces naeslundii [7] it was greater than 5; in data set [8], greater than 6; with Actinomyces naeslundii [9] it was greater than 5; with Streptococcus mutans [10], greater than 6; in data set [11] it was greater than 6. Besides, the log10cfu in the data set with Actinomyces naeslundii [12] is greater than 5; in the data set on Actinomyces naeslundii [13] it was less than 1; in the data set with Actinomyces naeslundii [14], greater than 5; in the data set on Actinomyces naeslundii [15], less than 1; in data set [16], greater than 6; with Actinomyces naeslundii [17] it was less than 3. Further, the log10cfu in [18] is greater than 6; in data set [19] it was greater than 6; in the data set on Streptococcus mutans [20], less than 3; in data set [21], greater than 6. Besides, the Stability entry in data set [5] is “Stable”.
As for `C[N+](C)(CCO)CC1=Cc2cccc3cccc(c23)C1=O.[Cl-]`, the log10cfu in data set [6] is on record as less than 3; in the data set with Actinomyces naeslundii [7], less than 3; in [8], greater than 6; with Actinomyces naeslundii [9], less than 5; in the data set with Streptococcus mutans [10], greater than 6; in data set [11], less than 3. Besides, the log10cfu with Actinomyces naeslundii [12] was greater than 5; in the data set with Actinomyces naeslundii [13] it was less than 1; in the data set with Actinomyces naeslundii [14] it was less than 5; in the data set with Actinomyces naeslundii [15], less than 1; in data set [16], greater than 6; in the data set on Actinomyces naeslundii [17] it was less than 1. The log10cfu in data set [18] is greater than 6; in data set [19], greater than 3; with Streptococcus mutans [20], less than 1; in data set [21], greater than 6.
